Results: ChEMBL document CHEMBL1165950, “Design and synthesis of new potent anticancer pyrazoles with high FLT3 kinase inhibitory selectivity” (Bioorg Med Chem, 2010)

Assays:
Format in all cases: functional
UACC-257 = assay: Cytotoxicity against human UACC257 cells assessed as cell growth at 1 uM after 48 hrs by sulforhodamine B assay; settings: UACC-257, 48 h, read-out: Activity
OVCAR-4 = assay: Growth inhibition of human OVCAR4 cells after 48 hrs by sulforhodamine B assay; settings: OVCAR-4, 48 h; for CC50: read-out: LC50 (the source's name)
How it was run: (§1)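 NCI 60-cell screen, five-dose mode. Cells grown in RPMI 1640 with 5% FBS and 2 mM L-glutamine and plated at 5000-40,000 cells/well according to doubling time. After 24 h preincubation, a Tz plate was TCA-fixed. Five concentrations (10-fold or 1/2 log dilutions) were applied for 48 h at 37 °C. SRB staining read at 515 nm. IC50 taken from [(Ti-Tz)/(C-Tz)]×100 = 50.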

[1] = Growth inhibition of human […] cells after 48 hrs by sulforhodamine B assay; settings: for CC50: read-out: LC50 (the source's name); how it was run: as §1
COLO 205 = assay: Cytotoxicity against human COLO205 cells assessed as cell growth at 0.001 uM after 48 hrs by sulforhodamine B assay; settings: COLO 205, 48 h, read-out: Activity
How it was run: (§2)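 NCI-60 five-dose screen. Cells were grown in RPMI 1640 with 5% FBS and 2 mM L-glutamine, plated at 5000–40,000 cells/well and preincubated for 24 h. Time-zero plates were TCA-fixed. DMSO-solubilized drug was added at five concentrations (10-fold or ½-log serial dilutions) for 48 h at 37 °C, 5% CO2. Cells were TCA-fixed, stained with 0.4% SRB and read at 515 nm. Percent growth used time-zero, control and test absorbances.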

HCT-116 = assay: Cytotoxicity against human HCT116 cells assessed as cell growth at 10 uM; settings: read-out: Activity
How it was run: (§3)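 Single-dose NCI-60 screen at 10 µM. Cells were grown in RPMI 1640 with 5% FBS and 2 mM L-glutamine, then treated for 48 h at 37 °C. Protein was measured by SRB staining with absorbance at 515 nm. Percentage growth was recorded, and inhibition percentage was calculated as 100 minus growth percentage.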

A549 = assay: Cytotoxicity against human A549 cells assessed as cell growth at 0.01 uM after 48 hrs by sulforhodamine B assay; settings: A549, 48 h, read-out: Activity; how it was run: as §2
OVCAR-8 [2] = assay: Cytotoxicity against human OVCAR8 cells assessed as cell growth at 0.001 uM after 48 hrs by sulforhodamine B assay; settings: OVCAR-8, 48 h, read-out: Activity
UO-31 [3] = assay: Cytotoxicity against human UO31 cells assessed as cell growth at 1 uM after 48 hrs by sulforhodamine B assay; settings: UO-31, 48 h, read-out: Activity
Malme-3M = assay: Cytotoxicity against human MALME-3M cells assessed as cell growth at 0.001 uM after 48 hrs by sulforhodamine B assay; settings: read-out: Activity
NCI/ADR-RES = assay: Cytotoxicity against human NCI/ADR-RES cells assessed as cell growth at 10 uM after 48 hrs by sulforhodamine B assay; settings: read-out: Activity
MDA-MB-435 = assay: Cytotoxicity against human MDA-MB-435 cells assessed as cell growth at 0.001 uM after 48 hrs by sulforhodamine B assay; settings: MDA-MB-435, 48 h, read-out: Activity
OVCAR-3 = assay: Cytotoxicity against human OVCAR-3 cells assessed as cell growth at 1 uM after 48 hrs by sulforhodamine B assay; settings: OVCAR-3, 48 h, read-out: Activity
SN12C = assay: Growth inhibition of human SN12C cells after 48 hrs by sulforhodamine B assay; how it was run: as §1
DU-145 = assay: Cytotoxicity against human DU145 cells assessed as cell growth at 100 nM after 48 hrs by sulforhodamine B assay; settings: DU-145, 48 h, read-out: Activity
EKVX = assay: Cytotoxicity against human EKVX cells assessed as cell growth at 10 uM; settings: read-out: Activity; how it was run: as §3
OVCAR-8 [4] = assay: Cytotoxicity against human OVCAR8 cells assessed as cell growth at 10 uM; settings: read-out: Activity
How it was run: (§4)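 NCI-60 screen: cells grown in RPMI 1640 with 5% FBS and 2 mM L-glutamine, plated at 5000–40,000 cells/well according to doubling time, and preincubated 24 h at 37 °C, 5% CO2. The single 10 µM dose (DMSO stock) was added, then incubated 48 h. Cells were TCA-fixed and stained with 0.4% SRB, read at 515 nm, and growth % calculated against time-zero and control plates.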

SK-MEL-2 = assay: Cytotoxicity against human SK-MEL-2 cells assessed as cell growth at 1 uM after 48 hrs by sulforhodamine B assay; settings: SK-MEL-2, 48 h, read-out: Activity
UACC-62 = assay: Growth inhibition of human UACC62 cells after 48 hrs by sulforhodamine B assay; settings: UACC-62, 48 h; for CC50: read-out: LC50 (the source's name); how it was run: as §1
SK-OV-3 = assay: Cytotoxicity against human SKOV3 cells assessed as cell growth at 10 uM; settings: read-out: Activity; how it was run: as §4
T47D = assay: Cytotoxicity against human T47D cells assessed as cell growth at 10 uM; settings: read-out: Activity; how it was run: as §4
HOP-62 = assay: Cytotoxicity against human HOP62 cells assessed as cell growth at 0.001 uM after 48 hrs by sulforhodamine B assay; settings: HOP-62, 48 h, read-out: Activity
HL-60(TB) = assay: Growth inhibition of human HL-60(TB) cells after 48 hrs by sulforhodamine B assay; settings: HL-60, 48 h
How it was run: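 NCI 60-cell SRB screen. Cells in RPMI 1640 with 5% FBS and 2 mM L-glutamine are preincubated 24 h, then exposed to five concentrations (10-fold or 1/2-log dilutions from DMSO stock) for 48 h at 37 °C. Suspension cells are fixed with 80% TCA (final 16%), and A515 is read. IC50 is taken as the concentration where [(Ti−Tz)/(C−Tz)]×100 = 50, i.e. 50% reduction in net protein increase.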

IGROV-1 = assay: Cytotoxicity against human IGROV1 cells assessed as cell growth at 0.001 uM after 48 hrs by sulforhodamine B assay; settings: IGROV-1, 48 h, read-out: Activity
UO-31 [5] = assay: Cytotoxicity against human UO31 cells assessed as cell growth at 0.01 uM after 48 hrs by sulforhodamine B assay; settings: UO-31, 48 h, read-out: Activity
NCI-H522 = assay: Cytotoxicity against human NCI-H522 cells assessed as cell growth at 1 uM after 48 hrs by sulforhodamine B assay; settings: NCI-H522, 48 h, read-out: Activity
SF-295 = assay: Cytotoxicity against human SF295 cells assessed as cell growth at 10 uM; settings: read-out: Activity; how it was run: as §4
MCF7 = assay: Cytotoxicity against human MCF7 cells assessed as cell growth at 10 uM; settings: read-out: Activity; how it was run: as §4
CAKI-1 = assay: Cytotoxicity against human Caki1 cells assessed as cell growth at 0.001 uM after 48 hrs by sulforhodamine B assay; settings: CAKI-1, 48 h, read-out: Activity

Row | SMILES | growth at 1 µM (UACC-257) | GI50 (OVCAR-4) | TGI (OVCAR-4) | CC50 (OVCAR-4) | GI50 [1] | TGI [1] | CC50 [1] | growth at 0.001 µM (COLO 205) | growth at 10 µM (HCT-116) | growth at 0.01 µM (A549) | growth at 0.001 µM (OVCAR-8 [2]) | growth at 1 µM (UO-31 [3]) | growth at 0.001 µM (Malme-3M) | growth at 10 µM (NCI/ADR-RES) | growth at 0.001 µM (MDA-MB-435) | growth at 1 µM (OVCAR-3) | GI50 (SN12C) | LC50 (SN12C) | TGI (SN12C) | growth at 0.1 µM (DU-145) | further results
1 | Cc1cc(O)cc(-c2nn(CC#N)cc2-c2ccnc(-c3ccc(N(C)C)cc3)c2)c1 | 31% | 4.85 µM | > 100 µM | > 100 µM | 3.71 µM | 22.2 µM | > 100 µM | 109% | 12.3% | 91% | 100% | 19% | 91% | -4% | 99% | -40% | 4.28 µM | > 100 µM | 30 µM | 94% | growth at 10 µM (EKVX): 71.6%; growth at 10 µM (OVCAR-8 [4]): 45%; growth at 1 µM (SK-MEL-2): 11%; GI50 (UACC-62): 3.05 µM; TGI (UACC-62): 14 µM; CC50 (UACC-62): 72.1 µM; growth at 10 µM (SK-OV-3): 18%; growth at 10 µM (T47D): 17.7%; growth at 0.001 µM (HOP-62): 92%; GI50 (HL-60(TB)): 3.14 µM; LC50 (HL-60(TB)): > 100 µM; TGI (HL-60(TB)): 12.9 µM; growth at 0.001 µM (IGROV-1): 107%; growth at 0.01 µM (UO-31 [5]): 84%; growth at 1 µM (NCI-H522): -13%; growth at 10 µM (SF-295): 56.9%; growth at 10 µM (MCF7): 14.9%; growth at 0.001 µM (CAKI-1): 103%
2 | COc1cc(C)cc(-c2nn(CC#N)cc2-c2ccnc(-c3ccc(N(C)C)cc3)c2)c1 | 48% | 0.549 µM | > 100 µM | > 100 µM | 1.36 µM | 10.7 µM | > 100 µM | 107% | -31.6% | 97% | 97% | 18% | 88% | -10% | 103% | -41% | 0.73 µM | > 100 µM | 33.1 µM | 2% | growth at 10 µM (EKVX): 41%; growth at 10 µM (OVCAR-8 [4]): 12%; growth at 1 µM (SK-MEL-2): 23%; GI50 (UACC-62): 0.337 µM; TGI (UACC-62): 40.7 µM; CC50 (UACC-62): > 100 µM; growth at 10 µM (SK-OV-3): 2.56%; growth at 10 µM (T47D): 39%; growth at 0.001 µM (HOP-62): 108%; GI50 (HL-60(TB)): 0.293 µM; LC50 (HL-60(TB)): > 100 µM; TGI (HL-60(TB)): 0.923 µM; growth at 0.001 µM (IGROV-1): 103%; growth at 0.01 µM (UO-31 [5]): 92%; growth at 1 µM (NCI-H522): -61%; growth at 10 µM (SF-295): -8.52%; growth at 10 µM (MCF7): 10.1%; growth at 0.001 µM (CAKI-1): 102%
